From ChEMBL document CHEMBL2203076, “Kandenols A-E, eudesmenes from an endophytic Streptomyces sp. of the mangrove tree Kandelia candel” (2012)
Converted amounts (≈) assume the structure as drawn.

Experiments:
Type in all cases: functional
[1] = system: Bacillus subtilis; assay: Antimicrobial activity against Bacillus subtilis ATCC 6633 by broth microdilution method
[2] = system: Mycolicibacterium vaccae; assay: Antimicrobial activity against Mycobacterium vaccae ATCC IMET 10670 by broth microdilution method
[3] = system: Enterococcus faecalis; assay: Antimicrobial activity against vancomycin-resistant Enterococcus faecalis 1528 R10 by broth microdilution method
How it was run: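 MIC read-out by standard broth microdilution against E. faecalis 1528 R10, run in the same panel as Bacillus subtilis ATCC 6633 and Mycobacterium vaccae IMET 10670.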

## CC1=CC(=O)C[C@]2(C)C[C@@H](O)[C@H](C(C)(C)O)C[C@@H]12 (relative stereo) [KANDENOL A]
[1]
  MIC: 50 µg/mL (≈ 198 µM)
[2]
  MIC: 12.5 µg/mL (≈ 49.5 µM)
[3]
  MIC: > 100 µg/mL

## CC1=CC(=O)C[C@]2(C)C[C@@H](O)[C@H](C(C)(C)O)C[C@@]12O (relative stereo) [KANDENOL B]
[1]
  MIC: 50 µg/mL (≈ 186 µM)
[2]
  MIC: 12.5 µg/mL (≈ 46.6 µM)
[3]
  MIC: > 100 µg/mL

## O=C(O)c1cn(C2CC2)c2cc(N3CCNCC3)c(F)cc2c1=O [CIPROFLOXACIN]
[1]
  MIC: < 0.05 µg/mL
[2]
  MIC: 0.1 µg/mL (≈ 0.302 µM)
[3]
  MIC: 0.78 µg/mL (≈ 2.35 µM)

## CC1=CC(=O)C[C@]2(C)C[C@@H](O)[C@H](C(C)(C)O)C[C@@]12OO [KANDENOL C]
[1]
  MIC: > 100 µg/mL
[2]
  MIC: 12.5 µg/mL (≈ 44 µM)
[3]
  MIC: > 100 µg/mL

## CC1=CC(=O)C[C@]2(C)CC[C@H](C(C)(C)O)C[C@@]12OO [KANDENOL D]
[1]
  MIC: 50 µg/mL (≈ 186 µM)
[2]
  MIC: 25 µg/mL (≈ 93.2 µM)
[3]
  MIC: > 100 µg/mL

## CC1=CC(=O)C[C@]2(C)C[C@@H](O)[C@@H]3C[C@@]12OC3(C)C [KANDENOL E]
[1]
  MIC: 50 µg/mL (≈ 200 µM)
[2]
  MIC: 12.5 µg/mL (≈ 49.9 µM)
[3]
  MIC: > 100 µg/mL
